Measured values published in ChEMBL document CHEMBL5724801, “EUbOPEN Chemogenomics Library - Multiplex” (2024).
Where “and” joins values, the source holds several entries; their conditions need not be identical. Equal values may be shown once.

The compounds below were run on Fibroblast (assay: Multiplex assay against human fibroblast). Conditions: 12 h, 1 µM, compound concentration 1 uM.
Assay type: toxicity, cell-based
Outline: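 Compound was added to live cells that had been stained at seeding with Hoechst33342, BioTracker Green Microtubule Cytoskeleton Dye, MitoTracker Red and Annexin V Alexa Fluor 680, and imaging followed on a CQ1 microscope at 37°C and 5% CO2. CellPathfinder machine-learning gating divided cells into Hoechst high-intensity objects or normal cells, normal cells into healthy, pyknosed or fragmented nuclei, and pyknosed cells into mitotic or apoptotic. Tubulin, mitochondrial-mass and membrane-permeability phenotypes are per cents of healthy-nucleus cells.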

| SMILES | Population Apoptotic (%) | Population Fragmented Nuclei (%) | Population Healthy Nuclei (%) | Population Hoechst High Intensity Objects (%) | Population Membrane Permeable-Phenotype (%) | Population Mitochondria Different-Phenotype (%) | Population Mitotic Cells (%) | Population Normal (%) | Population Pyknosed Nuclei (%) | Population Tubulin-Different-Phenotype (%) |
| --- | --- | --- | --- | --- | --- | --- | --- | --- | --- | --- |
| Nc1nc(CC(=O)Nc2ccc(CCNC[C@H](O)c3ccccc3)cc2)cs1 [MIRABEGRON] | 53% and 31% | 19% and 27% | 62% and 52% | 5% and 4% | 0% and 9% | 6% and 12% | 46% and 68% | 94% and 95% | 18% and 19% | 25% and 46% |
| Cc1c(C(=O)NCCCN(C)C)sc2ncnc(Nc3ccc(F)cc3OC(C)CF)c12 (stereo not given) | – | 17.37% and 8.18% | 51.64% and 79.93% | 0% | 0.91% and 2.79% | 15.45% and 13.95% | 92.42% and 75% | 100% | 30.99% and 11.9% | 30.91% and 38.14% |

Same assay, conditions: 12 h, 1 µM, compound concentration 1 uM

| SMILES | Total Cell Count |
| --- | --- |
| Nc1nc(CC(=O)Nc2ccc(CCNC[C@H](O)c3ccccc3)cc2)cs1 [MIRABEGRON] | 164 and 189 |
| Cc1c(C(=O)NCCCN(C)C)sc2ncnc(Nc3ccc(F)cc3OC(C)CF)c12 (stereo not given) | 213 and 269 |

Same assay, conditions: 12 h, 10 µM, compound concentration 10 uM

| SMILES | Population Apoptotic (%) | Population Fragmented Nuclei (%) | Population Healthy Nuclei (%) | Population Hoechst High Intensity Objects (%) | Population Membrane Permeable-Phenotype (%) | Population Mitochondria Different-Phenotype (%) | Population Mitotic Cells (%) | Population Normal (%) | Population Pyknosed Nuclei (%) | Population Tubulin-Different-Phenotype (%) |
| --- | --- | --- | --- | --- | --- | --- | --- | --- | --- | --- |
| Nc1nc(CC(=O)Nc2ccc(CCNC[C@H](O)c3ccccc3)cc2)cs1 [MIRABEGRON] | 46% and 30% | 15% and 31% | 75% and 41% | 3% and 5% | 0% and 1% | 4% and 3% | 53% and 69% | 96% and 94% | 9% and 27% | 19% and 45% |
| Cc1c(C(=O)NCCCN(C)C)sc2ncnc(Nc3ccc(F)cc3OC(C)CF)c12 (stereo not given) | 19.3% and 27.27% | 12.69% and 4.88% | 43.46% and 60.98% | 0% | 10.62% and 8% | 35.4% and 21.45% | 80.7% and 72.73% | 100% | 43.85% and 34.15% | 46.9% and 77.82% |

Same assay, conditions: 12 h, 10 µM, compound concentration 10 uM

| SMILES | Total Cell Count |
| --- | --- |
| Nc1nc(CC(=O)Nc2ccc(CCNC[C@H](O)c3ccccc3)cc2)cs1 [MIRABEGRON] | 171 and 137 |
| Cc1c(C(=O)NCCCN(C)C)sc2ncnc(Nc3ccc(F)cc3OC(C)CF)c12 (stereo not given) | 260 and 451 |

Same assay, conditions: 24 h, 1 µM, compound concentration 1 uM

| SMILES | Population Apoptotic (%) | Population Fragmented Nuclei (%) | Population Healthy Nuclei (%) | Population Hoechst High Intensity Objects (%) | Population Membrane Permeable-Phenotype (%) | Population Mitochondria Different-Phenotype (%) | Population Mitotic Cells (%) | Population Normal (%) | Population Pyknosed Nuclei (%) | Population Tubulin-Different-Phenotype (%) |
| --- | --- | --- | --- | --- | --- | --- | --- | --- | --- | --- |
| Nc1nc(CC(=O)Nc2ccc(CCNC[C@H](O)c3ccccc3)cc2)cs1 [MIRABEGRON] | 59% and 58% | 17% and 27% | 64% and 57% | 5% | 1% and 9% | 4% and 7% | 40% and 41% | 94% | 18% and 14% | 28% and 45% |
| Cc1c(C(=O)NCCCN(C)C)sc2ncnc(Nc3ccc(F)cc3OC(C)CF)c12 (stereo not given) | – | 16.28% and 8.79% | 68.99% and 76.87% | 0% | 2.25% and 3.81% | 5.06% and 8.05% | 94.74% and 72.73% | 100% | 14.73% and 14.33% | 28.09% and 38.14% |

Same assay, conditions: 24 h, 1 µM, compound concentration 1 uM

| SMILES | Total Cell Count |
| --- | --- |
| Nc1nc(CC(=O)Nc2ccc(CCNC[C@H](O)c3ccccc3)cc2)cs1 [MIRABEGRON] | 156 and 179 |
| Cc1c(C(=O)NCCCN(C)C)sc2ncnc(Nc3ccc(F)cc3OC(C)CF)c12 (stereo not given) | 258 and 307 |

Same assay, conditions: 24 h, 10 µM, compound concentration 10 uM

| SMILES | Population Apoptotic (%) | Population Fragmented Nuclei (%) | Population Healthy Nuclei (%) | Population Hoechst High Intensity Objects (%) | Population Membrane Permeable-Phenotype (%) | Population Mitochondria Different-Phenotype (%) | Population Mitotic Cells (%) | Population Normal (%) | Population Pyknosed Nuclei (%) | Population Tubulin-Different-Phenotype (%) |
| --- | --- | --- | --- | --- | --- | --- | --- | --- | --- | --- |
| Nc1nc(CC(=O)Nc2ccc(CCNC[C@H](O)c3ccccc3)cc2)cs1 [MIRABEGRON] | 53% and 55% | 15% and 29% | 75% and 48% | 2% and 4% | 0% and 4% | 4% and 6% | 46% and 44% | 97% and 95% | 8% and 21% | 24% and 44% |
| Cc1c(C(=O)NCCCN(C)C)sc2ncnc(Nc3ccc(F)cc3OC(C)CF)c12 (stereo not given) | 33.11% and 50.51% | 9.29% and 4.55% | 35.69% and 45.45% | 0% | 13.54% and 11.11% | 40.62% and 36.11% | 66.89% and 49.49% | 100% | 55.02% and 50% | 75% and 87.78% |

Same assay, conditions: 24 h, 10 µM, compound concentration 10 uM

| SMILES | Total Cell Count |
| --- | --- |
| Nc1nc(CC(=O)Nc2ccc(CCNC[C@H](O)c3ccccc3)cc2)cs1 [MIRABEGRON] | 181 and 131 |
| Cc1c(C(=O)NCCCN(C)C)sc2ncnc(Nc3ccc(F)cc3OC(C)CF)c12 (stereo not given) | 269 and 396 |

Same assay, conditions: 48 h, 1 µM, compound concentration 1 uM

| SMILES | Population Apoptotic (%) | Population Fragmented Nuclei (%) | Population Healthy Nuclei (%) | Population Hoechst High Intensity Objects (%) | Population Membrane Permeable-Phenotype (%) | Population Mitochondria Different-Phenotype (%) | Population Mitotic Cells (%) | Population Normal (%) | Population Pyknosed Nuclei (%) | Population Tubulin-Different-Phenotype (%) |
| --- | --- | --- | --- | --- | --- | --- | --- | --- | --- | --- |
| Nc1nc(CC(=O)Nc2ccc(CCNC[C@H](O)c3ccccc3)cc2)cs1 [MIRABEGRON] | 76% and 50% | 23% and 40% | 60% and 52% | 7% and 2% | 2% and 4% | 6% and 10% | 23% and 50% | 92% and 97% | 15% and 7% | 28% and 32% |
| Cc1c(C(=O)NCCCN(C)C)sc2ncnc(Nc3ccc(F)cc3OC(C)CF)c12 (stereo not given) | 28.57% and 61.54% | 15.91% and 10.44% | 79.55% and 85.44% | 0% | 0% and 7.04% | 6.94% and 2.59% | 71.43% and 38.46% | 100% | 4.55% and 4.11% | 15.92% and 33.7% |

Same assay, conditions: 48 h, 1 µM, compound concentration 1 uM

| SMILES | Total Cell Count |
| --- | --- |
| Nc1nc(CC(=O)Nc2ccc(CCNC[C@H](O)c3ccccc3)cc2)cs1 [MIRABEGRON] | 176 and 195 |
| Cc1c(C(=O)NCCCN(C)C)sc2ncnc(Nc3ccc(F)cc3OC(C)CF)c12 (stereo not given) | 308 and 316 |

Same assay, conditions: 48 h, 10 µM, compound concentration 10 uM

| SMILES | Population Apoptotic (%) | Population Fragmented Nuclei (%) | Population Healthy Nuclei (%) | Population Hoechst High Intensity Objects (%) | Population Membrane Permeable-Phenotype (%) | Population Mitochondria Different-Phenotype (%) | Population Mitotic Cells (%) | Population Normal (%) | Population Pyknosed Nuclei (%) | Population Tubulin-Different-Phenotype (%) |
| --- | --- | --- | --- | --- | --- | --- | --- | --- | --- | --- |
| Nc1nc(CC(=O)Nc2ccc(CCNC[C@H](O)c3ccccc3)cc2)cs1 [MIRABEGRON] | 64% and 75% | 18% and 39% | 74% and 48% | 4% and 3% | 0% and 6% | 4% and 6% | 35% and 25% | 95% and 96% | 7% and 12% | 21% and 51% |
| Cc1c(C(=O)NCCCN(C)C)sc2ncnc(Nc3ccc(F)cc3OC(C)CF)c12 (stereo not given) | 51.69% and 82.89% | 13.56% and 8.54% | 48.73% and 29.67% | 0% | 14.78% and 17.81% | 50.43% and 54.79% | 48.31% and 17.11% | 100% | 37.71% and 61.79% | 76.52% and 83.56% |

Same assay, conditions: 48 h, 10 µM, compound concentration 10 uM

| SMILES | Total Cell Count |
| --- | --- |
| Nc1nc(CC(=O)Nc2ccc(CCNC[C@H](O)c3ccccc3)cc2)cs1 [MIRABEGRON] | 194 and 132 |
| Cc1c(C(=O)NCCCN(C)C)sc2ncnc(Nc3ccc(F)cc3OC(C)CF)c12 (stereo not given) | 236 and 246 |
